We go through eleven compounds from ChEMBL document CHEMBL4706590, “Design and characterization of cereblon-mediated androgen receptor proteolysis-targeting chimeras” (Eur J Med Chem, 2020).

In general, CC50 refers to the concentration giving 50% cytotoxicity.

Each structure is given as a SMILES string.

The subject of one data set is LNCaP. In words: Antiproliferative activity against human LNCaP cells assessed as reduction in cell viability after 6 days by CellTiter-Glo assay. The class given is functional. The settings on record: 144 h, time 6 day. The procedure, abridged: (§1)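 LNCaP seeded at 1.5 × 10³ and VCaP at 4 × 10³ cells per well in 96-well plates. Cells grown in IMDM with 10% FBS and antibiotic-antimycotic at 37 °C, 5% CO2, with DMSO as vehicle. IC50 from nonlinear regression of log(inhibitor) versus response.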
Background: Cellular ATP, detected with luciferase, serves as a proxy for viable cell number.

The target in data set [1] is T1, Protein cereblon/Androgen receptor (Homo sapiens, UniProt P10275+Q96SW2). The experiment in a line: Protac activity at CRBN/AR in human LNCaP cells assessed as AR degradation at 1 uM by Western blotting analysis relative to control. The class given is cell-based. The procedure, abridged: (§2)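 LNCaP (IMDM) or 22RV1 (RPMI 1640) cells with 10% FBS at 37 °C, 5% CO2, treated with DMSO vehicle as control. Cells lysed in RIPA buffer (50 mM Tris-HCl pH 7.5, 150 mM NaCl, 1% Triton X-100, 0.1% SDS, 0.5% deoxycholate, protease inhibitors). Protein quantified by Bradford assay. Immunoblotted for AR with tubulin as loading control, HRP chemiluminescence detection.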
T1 sequence (P10275 whole entry, looked up): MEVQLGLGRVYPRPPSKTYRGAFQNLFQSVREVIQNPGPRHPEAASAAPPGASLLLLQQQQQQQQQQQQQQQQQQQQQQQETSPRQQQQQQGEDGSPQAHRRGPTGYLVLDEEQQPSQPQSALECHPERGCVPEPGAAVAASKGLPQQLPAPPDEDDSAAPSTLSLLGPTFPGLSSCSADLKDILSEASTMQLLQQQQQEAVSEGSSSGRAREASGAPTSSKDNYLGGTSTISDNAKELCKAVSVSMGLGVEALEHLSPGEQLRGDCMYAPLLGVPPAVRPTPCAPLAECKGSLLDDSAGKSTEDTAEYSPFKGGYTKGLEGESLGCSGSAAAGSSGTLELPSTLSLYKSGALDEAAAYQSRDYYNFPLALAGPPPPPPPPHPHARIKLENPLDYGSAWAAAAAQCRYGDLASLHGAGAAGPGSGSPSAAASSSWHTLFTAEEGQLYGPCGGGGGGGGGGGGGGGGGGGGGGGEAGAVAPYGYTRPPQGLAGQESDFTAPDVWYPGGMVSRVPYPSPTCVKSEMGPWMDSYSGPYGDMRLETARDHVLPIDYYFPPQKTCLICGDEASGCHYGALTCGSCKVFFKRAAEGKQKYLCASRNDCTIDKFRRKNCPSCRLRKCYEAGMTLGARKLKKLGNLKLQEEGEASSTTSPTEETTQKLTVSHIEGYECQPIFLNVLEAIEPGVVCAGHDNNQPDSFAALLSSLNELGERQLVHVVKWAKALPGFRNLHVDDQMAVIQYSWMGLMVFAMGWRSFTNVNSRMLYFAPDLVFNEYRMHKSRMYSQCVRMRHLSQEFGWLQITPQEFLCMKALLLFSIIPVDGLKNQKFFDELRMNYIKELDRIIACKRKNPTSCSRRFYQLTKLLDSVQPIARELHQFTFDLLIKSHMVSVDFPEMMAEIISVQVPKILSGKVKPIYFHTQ
T1 sequence (Q96SW2 whole entry, looked up): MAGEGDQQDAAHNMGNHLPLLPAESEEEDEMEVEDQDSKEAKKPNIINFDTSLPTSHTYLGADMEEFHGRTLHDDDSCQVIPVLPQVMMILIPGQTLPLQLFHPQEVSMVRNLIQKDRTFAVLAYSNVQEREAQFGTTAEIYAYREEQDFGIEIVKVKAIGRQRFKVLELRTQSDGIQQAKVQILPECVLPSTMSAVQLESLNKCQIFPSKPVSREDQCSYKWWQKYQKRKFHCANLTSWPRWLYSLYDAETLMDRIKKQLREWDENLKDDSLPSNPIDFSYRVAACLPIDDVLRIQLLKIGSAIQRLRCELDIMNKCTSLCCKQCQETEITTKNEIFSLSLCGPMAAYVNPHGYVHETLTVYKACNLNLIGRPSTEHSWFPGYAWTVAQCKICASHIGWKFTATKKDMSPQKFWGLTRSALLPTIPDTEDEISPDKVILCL

Data set [2] deals with T1, Protein cereblon/Androgen receptor. The experiment in a line: Protac activity at CRBN/AR in human LNCaP cells assessed as AR degradation at 10 uM by Western blotting analysis relative to control. The class given is cell-based. The procedure, abridged:
as §2
On the technique in general: In western blotting, separated proteins are transferred to a membrane and probed.

Another data set concerns VCaP. In words: Antiproliferative activity against human VCaP cells assessed as reduction in cell viability after 6 days by CellTiter-Glo assay. The class given is functional. As to conditions: 144 h, time 6 day. The procedure, abridged: as §1
The target of data set [3] is T1, Protein cereblon/Androgen receptor. In words: Protac activity at CRBN/AR in human LNCaP cells assessed as AR degradation at 0.1 uM by western blotting analysis relative to control. Format: cell-based. The procedure, abridged:
as §2

The nature of data set [4]: Metabolic stability in mouse liver microsomes assessed as compound remaining at 1 uM after 30 mins in presence of NADPH-regenerating system. The class given is ADME, Microsome. As to conditions: read-out: Stabilty. The method, boiled down:
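Mouse liver microsomes at 0.5 mg protein/mL in 100 mM PBS, pH 7.4. Reaction started with NADPH-regenerating solution (1.3 mM NADP+, 3.3 mM glucose-6-phosphate, 0.4 U/mL G6PDH, 3.3 mM MgCl2). Incubated 30 min at 37 °C, stopped with ice-cold acetonitrile, centrifuged. Percent remaining reported as mean ± SD, n = 3.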
On the technique in general: Liver microsomes are a subcellular fraction often used to study metabolism.

`CC1(C)[C@H](NC(=O)c2ccc(N3CCN(CCOC4CCN(C(=O)COc5ccc6nnn(C7CCC(=O)NC7=O)c(=O)c6c5)CC4)CC3)cc2)C(C)(C)[C@H]1Oc1ccc(C#N)c(Cl)c1` (stereo partly specified): the CC50 with LNCaP turned out to be 1300 nM; with VCaP, 141 nM. In addition, the Activity in data set [1] came out at 98%; in data set [2], 94%; in data set [3], 86%.

As to `CC1(C)[C@H](NC(=O)c2ccc(N3CCN(CC4CCN(c5cccc6nnn(C7CCC(=O)NC7=O)c(=O)c56)CC4)CC3)cc2)C(C)(C)[C@H]1Oc1ccc(C#N)c(Cl)c1` (stereo partly specified), the cytotoxic concentration (CC50) in the data set on LNCaP was 613 nM. Besides, the Activity in data set [1] turned out to be 77%; in data set [2], 78%; in data set [3], 15%.

Regarding `CC1(C)[C@H](NC(=O)c2ccc(N3CCN(CC4CCN(C(=O)COc5ccc6nnn(C7CCC(=O)NC7=O)c(=O)c6c5)CC4)CC3)cc2)C(C)(C)[C@H]1Oc1ccc(C#N)c(Cl)c1` (stereo partly specified), the CC50 in the data set with LNCaP amounted to 804 nM. Besides, the Activity in data set [1] amounted to 40%; in data set [2], 51%; in data set [3], 89%.

Regarding `O=C1CC2(CCCC2)CC(=O)N1CCCCN1CCN(c2ncccn2)CC1` [BUSPIRONE], the remaining at 0.5 h, 1 µM in data set [4] worked out at 0.03%.

On to `CC1(C)[C@H](NC(=O)c2ccc(N3CCN(C4CC5(CCN(C(=O)C6CN(c7ccc8nnn(C9CCC(=O)NC9=O)c(=O)c8c7)C6)CC5)C4)CC3)cc2)C(C)(C)[C@H]1Oc1ccc(C#N)c(Cl)c1` (stereo partly specified), for which the cytotoxic concentration (CC50) amounted to 312 nM with LNCaP and 135 nM in the data set with VCaP. Moreover, the Activity in data set [1] was determined as 79%; in data set [2], 0%; in data set [3] it was 0%.

For `CC1(C)[C@H](NC(=O)c2ccc(N3CCN(C4CC5(CCN(c6cccc7nnn(C8CCC(=O)NC8=O)c(=O)c67)CC5)C4)CC3)cc2)C(C)(C)[C@H]1Oc1ccc(C#N)c(Cl)c1` (stereo partly specified), the CC50 with LNCaP was determined as 13400 nM. Moreover, the Activity turned out to be 26% in data set [1], 71% in data set [2] and 0% in data set [3].

For `CC1(C)[C@H](NC(=O)c2ccc(N3CCN(CCC4CCN(c5cccc6nnn(C7CCC(=O)NC7=O)c(=O)c56)CC4)CC3)cc2)C(C)(C)[C@H]1Oc1ccc(C#N)c(Cl)c1` (stereo partly specified), the results for the CC50 in the data set with LNCaP and in the data set on VCaP were above 10000 nM and 1580 nM, respectively. Further, the Activity in data set [1] came out at 31%; in data set [2], 90%; in data set [3], 0%.

For `CC1(C)[C@H](NC(=O)c2ccc(N3CCN(CCC4CCN(c5ccc6nnn(C7CCC(=O)NC7=O)c(=O)c6c5)CC4)CC3)cc2)C(C)(C)[C@H]1Oc1ccc(C#N)c(Cl)c1` (stereo partly specified), the CC50 was found to be 449 nM in the data set on LNCaP and 120 nM with VCaP. For the same compound, the figures for the Activity in data set [1] and in data set [3] were 94% and 51%, respectively. Also, the remaining at 0.5 h, 1 µM in data set [4] was 86.7%.

Consider `CC1(C)[C@H](NC(=O)c2ccc(N3CCN(CC4CCN(C(=O)CNc5ccc6nnn(C7CCC(=O)NC7=O)c(=O)c6c5)CC4)CC3)cc2)C(C)(C)[C@H]1Oc1ccc(C#N)c(Cl)c1` (stereo partly specified), for which the CC50 in the data set with LNCaP was found to be 117 nM; with VCaP it was 3820 nM. Besides, the figures for the Activity in data set [1], in data set [2] and in data set [3] were 89%, 35% and 70%, respectively.

`CC1(C)[C@H](NC(=O)c2ccc(N3CCN(C4CC5(CCN(c6ccc7nnn(C8CCC(=O)NC8=O)c(=O)c7c6)CC5)C4)CC3)cc2)C(C)(C)[C@H]1Oc1ccc(C#N)c(Cl)c1` (stereo partly specified): the CC50 in the data set on LNCaP worked out at 214 nM; in the data set with VCaP, 113 nM. Besides, the Activity in data set [1] came out at 95%; in data set [2] it was 81%; in data set [3] it was 15%.

Take `CC1(C)[C@H](NC(=O)c2ccc(N3CCN(CC4CCN(c5ccc6c(=O)n(C7CCC(=O)NC7=O)nnc6c5)CC4)CC3)cc2)C(C)(C)[C@H]1Oc1ccc(C#N)c(Cl)c1` (stereo partly specified): the results for the Activity in data set [1], in data set [2] and in data set [3] were 60%, 83% and 28%, respectively.
